Where “and” joins values, the source holds several entries; their conditions need not be identical. Identical values can stand only once. Calls of active or inactive are those of the source. The calls are words filed in the database; no cut-off is given here.
Tests used:
[1] = organism: Mustela putorius furo; experiment: In vitro inotropy blocking studies in ferret papillary muscle in the presence of 100 uM nadolol; B-Blocked; format: functional, tissue-based; conditions: Muscle tissue
In short: (§1)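 Ferret papillary muscle dose-response repeated in the presence of 100 μM nadolol. A rise of at least 1 order of magnitude in the measured C20 was scored as a blocked inotropic response.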

[2] = organism: Mustela putorius furo; experiment: In vitro inotropy blocking studies in ferret papillary muscle in the presence of 10 uM cimetidine; NB-Not Blocked; format: functional, tissue-based; conditions: Muscle tissue
In short: (§2)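 Ferret papillary muscle dose-response repeated in the presence of antagonist (cimetidine). A rise of at least 1 order of magnitude in the measured C20 was scored as a blocked inotropic response.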

[3] = Concentration which gives 20% increase in the force contraction in ferret papillary muscle; format: functional, Mustela putorius furo, Muscle tissue
In short: (§3)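 Isolated ferret papillary muscle, force of contraction recorded over a dose-response range. C20 = concentration giving a 20% increase in contractile force. Single experiments reported individually; with three or more runs, mean and range given.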

[4] = organism: Mustela putorius furo; experiment: Concentration of compound which gives 20% increase in the force contraction in ferret papillary muscle; NR-Not reached; format: functional, tissue-based; conditions: Muscle tissue; in short: as §3
[5] = organism: Mustela putorius furo; experiment: (§4) In vitro inotropy blocking studies in ferret papillary muscle in the presence of 10 uM cimetidine; B-Blocked; format: functional, tissue-based; conditions: Muscle tissue
[6] = organism: Mustela putorius furo; experiment: (§5) In vitro inotropy blocking studies in ferret papillary muscle in the presence of 100 uM nadolol; NB-Not Blocked; format: functional, tissue-based; conditions: Muscle tissue
In short: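 Ferret papillary muscle inotropic dose-response curves repeated in the presence of each antagonist (nadolol at 100 μM). A rise in C20 of at least one order of magnitude was scored as a blocked response.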

[7] = test system: Cavia porcellus; experiment: In vivo percent change in airway overflow in guinea pig was determined at a dose of 1 mg/kg/h; format: functional
[8] = dP/dt value of the compound; format: functional; set-up: unit not given here
[9] = organism: Cavia porcellus; experiment: In vitro chronotropic effect of histamine at 5 ug/mL in guinea pig atrium; format: functional; conditions: Cardiac atrium
In short: (§6)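 Spontaneously beating guinea pig right atria. Value is the concentration giving 50% of the chronotropic effect of histamine at 5 μg/mL, taken from dose-response curves. Reported as mean ± SEM of three separate dose-response determinations. Response sensitivity checked with cimetidine.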

[10] = organism: Cavia porcellus; experiment: In vitro contractile response of histamine at 0.5 ug/mL in guinea pig ileum; format: functional
In short: (§7)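 Isolated guinea pig ileum, H1 activity. Value is the concentration giving 50% of the contractile response of histamine at 0.5 μg/mL, taken from dose-response curves. Reported as mean ± SEM of three separate dose-response determinations. Response sensitivity checked with mepyramine.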

[11] = test system: Cavia porcellus; experiment: In vivo percent change in mean arterial pressure in guinea pig was determined at a dose of 1 mg/kg/h; format: functional, Artery
[12] = test system: Cavia porcellus; experiment: In vivo percent change in heart rate in guinea pig was determined at a dose of 1 mg/kg/h; format: functional
[13] = test system: Cavia porcellus; experiment: In vivo percent change in total acid secretion in guinea pig was determined at a dose of 1 mg/kg/h; format: functional
[14] = test system: Rattus norvegicus; experiment: In vivo effect on gastric acid secretion in rat was determined after subcutaneous administration; format: functional; conditions: Stomach, sc
In short: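 Rats, subcutaneous dosing, gastric acid secretion measured by the method of Hagiwara and co-workers. ED50 = dose giving a 50% increase in acid secretion over control. Mean ± SEM of three separate dose-response determinations.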

[15] = organism: Mustela putorius furo; experiment: In vitro inotropy blocking studies in ferret papillary muscle in the presence of 100 uM nadolol; Blocked; format: functional, tissue-based; conditions: Muscle tissue; in short: as §1
[16] = organism: Mustela putorius furo; experiment: as §5; format: functional, tissue-based; conditions: Muscle tissue; in short: as §1; remark: listed apart in the source
[17] = dp/dt value of the compound; format: functional
In short: (§8)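 Pentobarbital-anesthetized guinea pigs with stomach ligated to contain gastric fluid. After 30 min stabilization, blood pressure, heart rate, LVEDP and LV dP/dtmax were recorded at 1-min intervals. Compound given by iv infusion for 60 min, then monitored 10 min more. Gastric contents were titrated against 0.1 N NaOH. Value is the average maximum % change from control in the 10 min after infusion, mean ± SEM.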

[18] = organism: Mustela putorius furo; experiment: as §4; format: functional, tissue-based; conditions: Muscle tissue; in short: as §2; remark: listed apart in the source
[19] = Concentration of compound which gives 20% increase in the force contraction in ferret papillary muscle.; format: functional, Mustela putorius furo, Muscle tissue
In short: (§9)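 Ferret papillary muscle force of contraction. C20 is the concentration giving a 20% increase in force. Values come from individual experiments; where three or more runs were done, the mean and range are given. NR means not reached.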

[20] = organism: Cavia porcellus; experiment: Chronotropic effect of histamine at 5 ug/mL in guinea pig atrium; NR-Not reached; format: functional, Cardiac atrium
[21] = test system: Cavia porcellus; experiment: In vivo percent change in total acid secretion in guinea pig was determined at a dose of 10 mg/kg/hr; format: functional; in short: as §8
[22] = test system: Rattus norvegicus; experiment: In vivo effect on gastric acid secretion in rat was determined after subcutaneous administration; NC-No change; format: functional, organism-based; conditions: Stomach
In short: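 Rats, subcutaneous dosing, gastric acid secretion stimulation. ED50 is the dose giving a 50% increase in acid secretion over control. Reported as mean ± SEM of three separate dose-response determinations.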

[23] = test system: Cavia porcellus; experiment: In vivo percent change in mean arterial pressure in guinea pig was determined at a dose of 10 mg/kg/hr; format: functional, Artery; in short: as §8
[24] = organism: Cavia porcellus; experiment: Contractile response of histamine at 0.5 ug/mL in guinea pig ileum; format: functional; in short: as §7
[25] = test system: Cavia porcellus; experiment: In vivo percent change in air way overflow in guinea pig was determined at a dose of 10 mg/kg/hr; format: functional
[26] = organism: Mustela putorius furo; experiment: Concentration of compound which gives 20% increase in the force contraction in ferret papillary muscle;NR- Not reached; format: functional, tissue-based; conditions: Muscle tissue; in short: as §9
[27] = test system: Cavia porcellus; experiment: In vivo percent change in airway overflow in guinea pig was determined at a dose of 7.5 mg/kg/h; format: functional
[28] = test system: Cavia porcellus; experiment: In vivo percent change in mean arterial pressure in guinea pig was determined at a dose of 7.5 mg/kg/h; format: functional, Artery
[29] = test system: Cavia porcellus; experiment: In vivo percent change in total acid secretion in guinea pig was determined at a dose of 7.5 mg/kg/h; format: functional
[30] = test system: Cavia porcellus; experiment: In vivo percent change in heart rate in guinea pig was determined at a dose of 7.5 mg/kg/h; format: functional
[31] = test system: Cavia porcellus; experiment: In vivo percent change in heart rate in guinea pig was determined at a dose of 75 mg/kg/h; format: functional; in short: as §8
[32] = test system: Cavia porcellus; experiment: In vivo percent change in mean arterial pressure in guinea pig was determined at a dose of 75 mg/kg/h; format: functional, Artery; in short: as §8
[33] = test system: Cavia porcellus; experiment: In vivo percent change total acid secretion in guinea pig was determined at a dose of 75 mg/kg/h; format: functional; in short: as §8
[34] = test system: Cavia porcellus; experiment: In vivo percent change airway overflow in guinea pig was determined at a dose of 75 mg/kg/h; format: functional
[35] = organism: Cavia porcellus; experiment: Chronotropic effect of histamine at 5 ug/mL in guinea pig atrium; format: functional, Cardiac atrium; in short: as §6
[36] = test system: Cavia porcellus; experiment: In vivo percent change in heart rate in guinea pig was determined at a dose of 10 mg/kg/hr; format: functional; in short: as §8
[37] = test system: Cavia porcellus; experiment: In vivo percent change in total acid secretion in guinea pig was determined at a dose of 30 mg/kg/h; format: functional; in short: as §8
[38] = test system: Cavia porcellus; experiment: In vivo percent change in heart rate in guinea pig was determined at a dose of 30 mg/kg/h; format: functional; in short: as §8
[39] = test system: Cavia porcellus; experiment: In vivo percent change in airway overflow in guinea pig was determined at a dose of 30 mg/kg/h; format: functional
[40] = Cavia porcellus, Ileum, read-out: EC50

## CC(CCc1ccc(O)cc1)NCCc1c[nH]cn1 (centres undefined)
[1]
  Activity: Blocked
[2]
  Activity: Not blocked
[3]
  C20: 2 uM l-1 and 5 uM l-1

## Cc1[nH]cnc1CCNCCN
[4]
  C20: Not reached

## c1ccc2c3c(ccc2c1)C(NCCc1c[nH]cn1)CCC3 (centres undefined)
[3]
  C20: >10 uM l-1

## CN(C)CCCSC(=N)N [DIMAPRIT]
[5]
  Activity: Blocked
[6]
  Activity: Not blocked
[7]
  Change: 11%
[8]
  dP/dt: 93
[9]
  EC50: 4.6 µM
[10]
  EC50: 10.4 µM
[11]
  Change: -25%
[12]
  Change: 19%
[13]
  Change: 91%
[14]
  ED50: 3.1 mg/kg

## c1coc(CNCCc2c[nH]cn2)c1
[1]
  Activity: Blocked
[3]
  C20: 27 uM l-1

## C(=C\c1ccccc1)/CCNCCc1c[nH]cn1
[15]
  Activity: Blocked
[3]
  C20: 14 uM l-1 and 21 uM l-1

## NCCc1c[nH]cn1 [HISTAMINE]
[16]
  Activity: inactive
[17]
  dP/dt: 132
[9]
  EC50: 0.98 µM
[10]
  EC50: 0.24 µM
[18]
  Activity: Active
[19]
  C20: 0.42 uM l-1
[14]
  ED50: 2.7 mg/kg

## COc1ccc(CCNCCc2c[nH]cn2)cc1OC
[5]
  Activity: Blocked
[1]
  Activity: Blocked

## Cc1[nH]cnc1CCNCCNC(=O)c1ccc(NS(C)(=O)=O)cc1
[3]
  C20: 20 uM l-1 and 40 uM l-1

## CC(CCc1ccc(O)cc1)N(C)CCc1c[nH]cn1 (centres undefined)
[20]
  EC50: Not reached
[21]
  Change: 22%
[22]
  ED50: inactive
[23]
  Change: 5%
[8]
  dP/dt: 29
[1]
  Activity: Blocked
[2]
  Activity: Not blocked
[24]
  EC50: 128 uM l-1
[25]
  Change: 39%
[3]
  C20: 0.13 uM l-1 and 0.16 uM l-1

## Cc1[nH]cnc1CCNCCNC(=O)c1ccncc1
[4]
  C20: Not reached

## NC(C/C=C/c1ccccc1)CCc1c[nH]cn1 (centres undefined)
[26]
  C20: Not reached

## CCCCCCC(=O)NCCc1c[nH]cn1
[5]
  Activity: Blocked
[6]
  Activity: Not blocked
[20]
  EC50: Not reached
[27]
  Change: 197%
[28]
  Change: 33%
[29]
  Change: 160%
[30]
  Change: 41%
[8]
  dP/dt: 146
[24]; [40]
  EC50: 50.6 µM
[3]
  C20: 7.3 uM l-1
[14]
  ED50: 5.9 mg/kg

## O=C(NCCNCCc1c[nH]cn1)c1ccccc1
[3]
  C20: >66 uM l-1

## CCCCCCCNCCc1c[nH]cn1
[16]
  Activity: Not blocked
[31]
  Change: 14%
[32]
  Change: 15%
[33]
  Change: 220%
[17]
  dP/dt: 155
[18]
  Activity: Blocked
[19]
  C20: 1 uM l-1
[24]; [40]
  EC50: 7.88 µM
[34]
  Change: 150%
[35]; Cavia porcellus, Cardiac atrium, read-out: EC50
  EC50: 71 µM
[14]
  ED50: 10.7 mg/kg

## CN(CCc1c[nH]cn1)Cc1ccco1
[5]
  Activity: Blocked
[6]
  Activity: Not blocked
[20]
  EC50: Not reached
[21]
  Change: 221%
[36]
  Change: -8%
[23]
  Change: -22%
[8]
  dP/dt: -6
[24]
  EC50: 165 uM l-1
[25]
  Change: 51%
[3]
  C20: 6.7 uM l-1
[14]
  ED50: 15.3 mg/kg

## Cc1[nH]cnc1CCNCCNC(=O)c1ccccc1
[3]
  C20: 27 uM l-1

## CCN(CCc1c[nH]cn1)C(C)CCc1ccc(O)cc1 (centres undefined)
[5]
  Activity: Blocked
[1]
  Activity: Blocked
[3]
  C20: 4 uM l-1 and 6 uM l-1

## Cc1[nH]cnc1CCNCCNC(=O)N1CCOCC1
[3]
  C20: >90 uM l-1

## CCCCCCCN(C)CCc1c[nH]cn1
[19]
  C20: >57 uM l-1

## CN(CC/C=C/c1ccccc1)CCc1c[nH]cn1
[1]
  Activity: Blocked
[2]
  Activity: Not blocked

## CCCN(CCc1c[nH]cn1)C(C)CCc1ccc(O)cc1 (centres undefined)
[5]
  Activity: Blocked
[1]
  Activity: Blocked
[3]
  C20: 4.9 uM l-1

## NC(C/C=C/c1ccccc1)Cc1c[nH]cn1 (centres undefined)
[5]
  Activity: Blocked
[6]
  Activity: Not blocked
[37]
  Change: 169%
[22]
  ED50: inactive
[8]
  dP/dt: 68
[38]
  Change: 5%
[39]
  Change: 45%
[24]; [40]
  EC50: 7.23 µM
[35]
  EC50: 184 uM l-1
[3]
  C20: 13 uM l-1

## O=C(c1ccccc1)N1CCC(NCCc2c[nH]cn2)CC1
[3]
  C20: >27 uM l-1

## CC(=O)NCCNCCc1c[nH]cn1
[3]
  C20: 46 uM l-1 and 85 uM l-1

## c1coc(CNCCCc2c[nH]cn2)c1
[3]
  C20: 33 uM l-1
